Entries after “also recorded” stand apart in the source; their conditions may differ.
Columns and labels:
L02 [1] = assay type: cell-based, human
L02 [2] = assay: Cell proliferation assay; assay type: cell-based, human
Outline: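 CCK-8 proliferation in L02 cells (DMEM, 10% FBS, 37 °C, 5% CO₂). Cells were plated overnight in 96-well plates, then given AAI (dissolved in 1% NaHCO₃) and/or SFII (dissolved in DMSO). At 0, 24 and 48 h, medium was swapped for CCK-8 reagent, incubated 2 h at 37 °C, and absorbance was read at 450 nm.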

[3] = test system: liver of adult and infant mice; assay: DNA damage in liver of adult and infant mice; assay type: in vivo; conditions: AAI 20 mg/kg, 24 h
Outline: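 Adult mice and 14-day-old infant mice were injected with PBS (negative control), diethylnitrosamine (positive control) or AAI 20 mg/kg, and killed after 24 h. Liver protein was extracted in lysis buffer and quantified by BCA. Proteins were separated by SDS-PAGE, transferred to nitrocellulose and imaged on an infrared scanner for DNA-damage markers.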

C57BL/6 adult mice [4] = assay: AAI-induced renal fibrosis model in adult mice; assay type: in vivo
Outline: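 Renal fibrosis model in 8-week-old male C57BL/6 mice. A single AAI injection (10 mg/kg i.p.) was given; controls received NaHCO₃. SFII (30 or 60 mg/kg) was gavaged 12 h before AAI and then daily for 3 days; AAI-only mice received olive oil by the same schedule. Animals were killed 14 days after AAI, with body weight monitored.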

HK-2 [5] = assay: Cell proliferation assay; assay type: cell-based, human
Outline: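 HK-2 cells were kept in DMEM/F12 with 10% FBS and 1% antibiotic-antimycotic at 37 °C, 5% CO₂. They were seeded in 96-well plates overnight, then treated with AAI (in 1% NaHCO₃) and SFII (in DMSO) for 48 h. Medium was replaced with CCK-8 reagent for 2 h at 37 °C, and absorbance was read at 450 nm.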

HK-2 [6] = assay type: cell-based, human
C57BL/6 adult mice [7] = assay: AAI-induced acute renal injury model in adult mice; assay type: in vivo
Outline: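 Male C57BL/6 mice aged 8 weeks received AAI 5 mg/kg i.p. for three consecutive days, with NaHCO₃ as the vehicle control. SFII 30 or 60 mg/kg was given by oral gavage 12 h before AAI and at each injection. Mice were killed 3 days after the first AAI dose. Blood creatinine was measured. Kidney sections were stained with Sirius red (37 °C, 30 min), and the stained fibrotic area was calculated.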

infant mice [8] = assay: AAI-induced liver cancer model in infant mice; assay type: in vivo
L02 [9] = assay: qRT-PCR of apoptotic-related genes in L02; assay type: cell-based, human; conditions: AAI (20 or 50 μM) with SFII, 24 h
NQO1 [10] = target: T1, NQO1 (Homo sapiens, UniProt P15559); assay: Surface plasmon resonance; assay type: binding
L02 [11] = assay: ALT and AST in culture medium of L02; assay type: cell-based, human; conditions: AAI (20 or 50 μM) with SFII (5 or 10 μM), 24 h, vs AAI alone
Outline: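 L02 cells were grown in DMEM with 10% FBS and 1% antibiotic-antimycotic at 37 °C, 5% CO₂. Cells were exposed to AAI (20 or 50 μM) with or without SFII (5 or 10 μM) for 24 h. Culture medium was then collected, and ALT and AST were measured with clinical aminotransferase test kits.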

L02 [12] = assay: Flow cytometry analysis of apoptosis in L02; assay type: cell-based, human
Outline: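 L02 cells were plated in 6-well plates overnight, then treated with AAI (20 or 50 μM) with or without SFII (5 or 10 μM) for 24 h. Cells were trypsinised, spun at 1000 rpm for 3 min, washed in PBS, and stained with Annexin V-FITC or -APC plus PI for 20 min at room temperature in the dark. Flow cytometry counted Annexin V⁺/PI⁺ and Annexin V⁺/PI⁻ cells as apoptotic.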

NQO1 [13] = target: NQO1 (Mus musculus, UniProt Q64669); assay: NQO1 activity in kidney and liver tissues of mice; assay type: in vivo; conditions: adult mice, SFII 30, 60 mg/kg orally, 2.5 h
Outline: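 NQO1 activity in mouse kidney and liver samples was measured with a commercial NQO1 activity assay kit. Sample and reaction buffer were mixed in 96-well plates, and absorbance was read at 440 nm.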

HK-2 [14] = assay: Flow cytometry analysis of apoptosis in HK-2; assay type: cell-based, human; conditions: AAI with SFII (10 or 20 μM), 24 h
NQO1 [15] = target: T1, NQO1; assay: NQO1 activity assay in L02 cells; assay type: cell-based; conditions: 8 h
Outline: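 An NQO1-knockdown L02 line was made by infecting cells at 50% density with concentrated shNQO1 or shNC lentivirus plus polybrene for 10 h, then selecting with puromycin (2 μg/mL) for 48 h. Knockdown was verified by qRT-PCR and Western blot. NQO1 activity was measured with a commercial kit, reading absorbance at 440 nm.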

NQO1 [16] = target: T1, NQO1; assay: Comprehensive 2D NQO1 biochromatography retention; assay type: binding; conditions: 2D NQO1 column/C18 column/TOFMS
infant mice [17] = assay: Infant mice acute injury model; assay type: in vivo
Outline: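 Male infant mice on postnatal day 14 were injected with NaHCO₃ or AAI. SFII 10 mg/kg was given 12 h before AAI; control groups were pretreated with olive oil 12 h before injection. Mice were killed 24 h after AAI. Liver and kidney were analysed by Western blot. For TUNEL, sections were quenched with 0.3% H₂O₂ (30 min, room temperature), incubated with TUNEL mix for 2 h at 37 °C in the dark, then streptavidin-HRP for 30 min at 37 °C. Apoptotic cell percentage was calculated.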

NQO1 [18] = target: T1, NQO1; assay: NQO1 activity assay in HK-2 cells; assay type: cell-based; conditions: HK-2, 5 μM, 8 h, vs control group
Outline: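 HK-2 cells (DMEM/F12, 10% FBS, 37 °C, 5% CO₂) were treated with test compound at 5 μM for 8 h before protein extraction. NQO1 activity was measured with a commercial NQO1 activity kit, reading absorbance at 440 nm on a microplate reader.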

HK-2 [19] = assay: qRT-PCR of apoptosis-related genes in HK-2; assay type: cell-based, human; conditions: AAI with SFII, 24 h
Outline: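 HK-2 cells (DMEM/F12, 10% FBS, 1% antibiotic-antimycotic, 37 °C, 5% CO₂) were treated with AAI, SFII, or both for 24 h. Expression of apoptosis-related genes was then measured by qRT-PCR.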

NQO1 [20] = target: T1, NQO1; assay: NQO1 enzyme activity test; assay type: biochemical
Blood coagulation assay = assay type: in vivo; conditions: C57BL/6 adult mice, 6 mg/kg orally, 24 h
Outline: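 Adult C57BL/6 mice (4 per group) received test compound orally at 6 mg/kg and were killed 24 h later. Blood was analysed for activated partial thromboplastin time, prothrombin time and thrombin time.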

[21] = adult mice renal fibrosis model

T1 sequence (P15559 whole entry): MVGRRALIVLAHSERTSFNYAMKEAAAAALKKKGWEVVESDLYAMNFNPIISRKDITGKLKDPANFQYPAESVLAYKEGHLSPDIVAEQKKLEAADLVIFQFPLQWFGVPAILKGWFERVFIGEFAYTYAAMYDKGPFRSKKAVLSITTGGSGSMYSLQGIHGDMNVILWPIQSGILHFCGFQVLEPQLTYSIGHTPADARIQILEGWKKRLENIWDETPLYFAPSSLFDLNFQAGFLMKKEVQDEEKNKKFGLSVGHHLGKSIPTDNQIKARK
NQO1 (Mus musculus, UniProt Q64669), sequence (Q64669 2-274 limits assumed): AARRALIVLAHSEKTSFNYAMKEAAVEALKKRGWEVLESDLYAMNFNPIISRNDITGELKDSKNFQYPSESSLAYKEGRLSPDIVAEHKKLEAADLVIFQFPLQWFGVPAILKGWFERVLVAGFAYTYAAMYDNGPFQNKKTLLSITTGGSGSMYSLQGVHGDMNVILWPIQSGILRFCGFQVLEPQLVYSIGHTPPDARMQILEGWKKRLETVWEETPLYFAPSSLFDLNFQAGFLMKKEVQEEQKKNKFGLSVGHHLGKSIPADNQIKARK

Structure (SMILES): COc1cccc2c1cc([N+](=O)[O-])c1c(C(=O)O)cc3c(c12)OCO3 [AAI, Aristolochic acid I, reference compound]
- γ-H2AX expression (DNA damage) in L02 (L02 [1]; AAI 20 μM): considerable increase
- anti-proliferative effect in L02 (L02 [2]; AAI 0, 5, 10, 20, 50, or 100 μM, 48 h): gradually intensified
- DNA damage in the liver of adult mice [3]: scarcely caused DNA damage
- γ-H2AX in the liver of infant mice ([3]; age 14 days): upregulation of γ-H2AX
- body weight, AAI (C57BL/6 adult mice [4]; [21]): intensive weight loss
- AAI-induced proliferation inhibition in HK-2 (HK-2 [5]; different doses of AAI, compared with L02): better tolerance
- expression of γ-H2AX in HK-2 (HK-2 [6]; AAI dose gradient, particularly at 100 μM): increase
- elevation of blood CRE, fold change (C57BL/6 adult mice [7]; adult mice, AAI 5 mg/kg i.p. for 3 days, AAI alone): over 1.5

Structure (SMILES): COc1cccc(O)c1-c1cc(=O)c2c(O)c(OC)c(OC)c(OC)c2o1 [SFII, skullcapflavone II]
- number of tumors per liver (infant mice [8]; SFII 10, 30 or 60 mg/kg gavage 12 h before AAI 20 mg/kg, 16 weeks, dose-independently): significant decrease
- kidney fibrosis (infant mice [8]; SFII pretreated, 16 weeks after AAI administration): notably relieved
- mRNA levels of BAX, NOXA, PUMA, and BAK in L02 (L02 [9]): significantly downregulate
- Kd (NQO1 [10]): 4200 nM
- ALT level in culture supernatant of L02 (L02 [11]): decreased
- AST level in culture supernatant of L02 (L02 [11]): decreased
- expression of P53, cleaved caspase-3, cleaved-PARP-1 and γ-H2AX in L02 (L02 [1]; AAI (20 or 50 μM) with SFII, 24 h): efficaciously decrease
- inhibitory effect of AAI on cell proliferation in L02 (L02 [2]; AAI 20 μM + SFII 5 or 10 μM, 48 h, vs AAI alone): significantly relieved
- cell proliferation of L02, SFII alone (L02 [2]; SFII alone): barely affected
- percentage of apoptotic cells in L02 (L02 [12]; AAI (20 μM, 50 μM) with SFII (5 or 10 μM), 24 h, vs AAI alone): significantly decreased
- apoptosis of L02, SFII alone (L02 [12]; SFII treatment alone): did not affect
- renal histology (H&E and Sirius red staining) (C57BL/6 adult mice [4]; SFII 30 or 60 mg/kg gavage + single AAI 10 mg/kg i.p., day 14): effectively relieved renal tubular atrophy and interstitial fibrosis
- body weight, mice pretreated with SFII (C57BL/6 adult mice [4]; [21]): no significant change
- AAI-induced inhibition of cell proliferation in HK-2 (HK-2 [5]; AAI 100 μM with SFII, 48 h): partially alleviated
- NQO1 enzyme activity in kidney and liver in vivo (NQO1 [13]): good inhibitory effect
- percentage of apoptotic cells in HK-2 (HK-2 [14]): reduced the percentage of apoptotic cells in HK-2 in a dose-dependent manner
- expression of γ-H2AX and downstream pro-apoptotic signaling in HK-2 (HK-2 [6]; AAI with SFII, 24 h): significantly decrease
- expressions of γ-H2AX, P53, cleaved-caspase-3, and cleaved-PARP-1 protein in kidney (C57BL/6 adult mice [7]; SFII 30 or 60 mg/kg oral + AAI 5 mg/kg): downregulated
- blood CRE (C57BL/6 adult mice [7]; SFII 30 or 60 mg/kg oral + AAI 5 mg/kg, 3 days, vs AAI alone): significantly declined
- fibrosis area of kidney (Sirius red staining) (C57BL/6 adult mice [7]; SFII 30 or 60 mg/kg oral + AAI 5 mg/kg, vs AAI alone, dose-dependent): significantly limited
- inhibitory capability to NQO1 activity in L02 (NQO1 [15]; L02, 5 μM): significantly higher than oroxylin A
- NQO1 activity of shNQO1-L02 (NQO1 [15]; NQO1 knockdown L02, SFII 5 μM): further reduced
- retention on NQO1 biochromatography (NQO1 [16]): retention behaviors
- expression of DNA damage and apoptosis-related proteins in liver and kidney (infant mice [17]; SFII 10 mg/kg 12 h before AAI 20 mg/kg, 24 h): significantly decreased
- cell apoptosis and interstitial fibrosis in kidney (infant mice [17]; SFII 10 mg/kg pre-treated + AAI 20 mg/kg): reduced cell apoptosis as well as interstitial fibrosis
- proportion of apoptotic cells in the liver (infant mice [17]; SFII 10 mg/kg pre-treated, vs AAI alone): decreased
- inhibition of NQO1 activity in HK-2 (NQO1 [18]): more efficient NQO1 inhibitory effect
- expression of apoptosis-related genes BAX, NOXA, PUMA, and BAK in HK-2 (HK-2 [19]): downregulated
- IC50 (NQO1 [20]): 2870 nM
- activated partial thromboplastin time (APTT) (Blood coagulation assay; 6 mg/kg): not significantly altered; also recorded: barely prolonged
- prothrombin time (PT) (Blood coagulation assay; 6 mg/kg): not significantly altered; also recorded: barely prolonged
- thrombin time (TT) (Blood coagulation assay; 6 mg/kg): not significantly altered; also recorded: barely prolonged

Structure (SMILES): C[C@@H]1C[C@H]2[C@@H]3CCC4=CC(=O)C=C[C@]4(C)[C@@]3(F)[C@@H](O)C[C@]2(C)[C@@]1(O)C(=O)CO [dexamethasone, reference compound]
- retention on NQO1 biochromatography (NQO1 [16]): no retention

Structure (SMILES): O=c1oc2ccccc2c(O)c1Cc1c(O)c2ccccc2oc1=O [dicoumarol, reference compound]
- activated partial thromboplastin time (APTT) (Blood coagulation assay): significantly elevate
- prothrombin time (PT) (Blood coagulation assay): significantly elevate
- thrombin time (TT) (Blood coagulation assay): significantly elevate

Structure (SMILES): COc1c(O)cc2oc(-c3ccccc3)cc(=O)c2c1O [oroxylin A]
- Kd (NQO1 [10]): 873 nM
- retention on NQO1 biochromatography (NQO1 [16]): retention behaviors
- inhibition of NQO1 activity in HK-2 (NQO1 [18]): did not notably inhibit
- IC50 (NQO1 [20]): 930 nM
- activated partial thromboplastin time (APTT) (Blood coagulation assay): not significantly altered
- prothrombin time (PT) (Blood coagulation assay): not significantly altered
- thrombin time (TT) (Blood coagulation assay): not significantly altered

Structure (SMILES): COc1cc(O)c2c(=O)cc(-c3ccccc3)oc2c1 [tectochrysin]
- retention on NQO1 biochromatography (NQO1 [16]): retention behaviors

Structure (SMILES): COc1c(O)cc(O)c2c(=O)cc(-c3ccccc3)oc12 [wogonin]
- retention on NQO1 biochromatography (NQO1 [16]): retention behaviors
- IC50 (NQO1 [20]): 10100 nM

Reference: paper PMC9876410 (Acta Pharmacologica Sinica, 2023)
